# Publication PMC3717159 (Investigational New Drugs, 2012)
# What was measured:
# LTK = LTK (Homo sapiens, UniProt P29376); test: Biochemical screening against 442 kinases
# MV4-11 xenograft = test: Anti-tumor growth activity, xenograft model; assay type: in vivo, mouse; conditions: MV4-11, FLT3-activating mutation, oral
# Method in brief: (§1)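 Nude mice (athymic or CD-1) carried H1299 orthotopic tumours or MV4-11 xenografts. Test compound was formulated in 10 % acacia and given orally.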
# KP4 xenograft = test: Anti-tumor growth activity, xenograft model; assay type: in vivo, mouse; conditions: KP4, MET autocrine model, oral
# Method in brief: (§2)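 Xenografts were grown in athymic or CD-1 nude mice. Test compound was formulated in 10 % acacia and given orally twice daily without interruption. Tumour growth was compared with a vehicle-treated control group.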
# U-87MG xenograft = test: Anti-tumor growth activity, xenograft model; assay type: in vivo, mouse; conditions: MET autocrine model, oral
# Method in brief: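 U-87MG xenografts were grown in nude mice. Test compound in 10 % acacia was given orally twice daily, either continuously or intermittently. The 5/2 schedule (5 dosing days, 2 off) ran for 4 cycles; the 9/5 schedule (9 dosing days, 5 off) ran for 2 cycles. Tumour growth was compared with vehicle controls.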
# human MET kinase domain [1] = biological target: T1, human MET kinase domain (Homo sapiens, UniProt P08581); test: MET kinase spin column assay; assay type: biochemical; conditions: from Koff
# DU145 cells = test: HGF induced cell scattering assay; assay type: cell-based; conditions: 0.01–10 μM, HGF 20 ng/ml, 48 h, colony counts
# Method in brief: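 DU145 cells (2 × 10^3/well) were plated on poly-D-lysine and given test compound (0.4 % DMSO), then immediately human HGF (20 ng/ml). After 48 h at 37 °C, cells were fixed in 2 % formaldehyde and stained with Alexa488-phalloidin plus propidium iodide. Colonies (≥ 4 cells) were counted by laser-scanning microplate cytometry.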
# H1299 orthotopic model = test: Anti-tumor growth activity, orthotopic model of NSCLC; assay type: in vivo, mouse; conditions: AXL over-expression, oral
# Method in brief: as §1
# H441 xenograft = test: Anti-tumor growth activity, xenograft model; assay type: in vivo, mouse; conditions: H441, MET over-expression, oral
# Method in brief: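 H441 xenografts were grown in nude mice. Test compound in 10 % acacia was given orally twice daily, either continuously or on intermittent schedules. The 5/2 schedule (5 dosing days, 2 drug-free days) ran for 6 cycles; the 9/5 schedule (9 dosing days, 5 drug-free days) ran for 3 cycles. Tumour growth was compared with vehicle controls.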
# [2] = Pharmacokinetics in non-human primate; conditions: in vivo, oral
# [3] = biological target: MET phosphorylation in S114 xenograft tumors (Homo sapiens, UniProt P08581); test: In vivo MET target inhibition in S114 xenograft tumors; design: species or system mouse
# Method in brief: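 Subcutaneous tumors from S114 cells (NIH3T3-derived murine line engineered to express human MET and HGF) in nude mice. Test compound in 10 % acacia, single oral dose. Dose response read 2 h post-dose (n = 8 per dose group, 4 studies pooled); 12 mg/kg time course over 24 h. Tumor phospho-MET measured by MSD ELISA relative to vehicle group, with pharmacokinetic analysis alongside.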
# H1993 xenograft = test: Anti-tumor growth activity, xenograft model; assay type: in vivo, mouse; conditions: H1993, co-express MET and MST1R, oral
# Method in brief: as §2
# MKN45 xenograft = test: Anti-tumor growth activity, xenograft model; assay type: in vivo, mouse; conditions: MKN45, very high MET gene amplification, oral
# Method in brief: as §2
# human MET kinase domain [4] = biological target: T1, human MET kinase domain; test: MET kinase radiometric filter-binding assay; assay type: biochemical; conditions: versus ATP
# HT29 xenograft = test: Anti-tumor growth activity, xenograft model; assay type: in vivo, mouse; conditions: HT29, co-express MET and MST1R, oral
# Method in brief: as §2
# MV4-11 cells = test: In vitro anti-proliferative activity for MV4-11 cells; assay type: cell-based; conditions: Homo sapiens, MV4-11, read-out: in vitro anti-proliferative activity IC50
# ALK = ALK (Homo sapiens, UniProt Q9UM73); test: Biochemical screening against 442 kinases
# Pharmacokinetics in mice = conditions: mouse, in vivo, oral
# U-87MG xenograft tumors = test: Multiplexed immunofluorescence tumor tissue imaging of U-87MG xenograft tumors; assay type: in vivo, mouse; conditions: 12 mg/kg once daily, 28 days, vs vehicle
# Method in brief: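 Mice bearing U-87MG xenografts received test compound orally (10 % acacia) at 1.3 or 12 mg/kg once daily for 28 days, or vehicle. Tumours were then excised and fixed in Zinc-Tris. One panel stained […], CD31, Ki67 and TUNEL; the other stained Hoechst, CD31, GLUT1 and smooth muscle actin. Staining was quantified by imaging.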
# [5] = S114 xenograft, 2 h after dose, oral, 4 studies
# [6] = S114 xenograft, plasma concentration, 2 h after dose
# MET phosphorylation in S114 xenograft tumors, sequence (P08581 25-1390): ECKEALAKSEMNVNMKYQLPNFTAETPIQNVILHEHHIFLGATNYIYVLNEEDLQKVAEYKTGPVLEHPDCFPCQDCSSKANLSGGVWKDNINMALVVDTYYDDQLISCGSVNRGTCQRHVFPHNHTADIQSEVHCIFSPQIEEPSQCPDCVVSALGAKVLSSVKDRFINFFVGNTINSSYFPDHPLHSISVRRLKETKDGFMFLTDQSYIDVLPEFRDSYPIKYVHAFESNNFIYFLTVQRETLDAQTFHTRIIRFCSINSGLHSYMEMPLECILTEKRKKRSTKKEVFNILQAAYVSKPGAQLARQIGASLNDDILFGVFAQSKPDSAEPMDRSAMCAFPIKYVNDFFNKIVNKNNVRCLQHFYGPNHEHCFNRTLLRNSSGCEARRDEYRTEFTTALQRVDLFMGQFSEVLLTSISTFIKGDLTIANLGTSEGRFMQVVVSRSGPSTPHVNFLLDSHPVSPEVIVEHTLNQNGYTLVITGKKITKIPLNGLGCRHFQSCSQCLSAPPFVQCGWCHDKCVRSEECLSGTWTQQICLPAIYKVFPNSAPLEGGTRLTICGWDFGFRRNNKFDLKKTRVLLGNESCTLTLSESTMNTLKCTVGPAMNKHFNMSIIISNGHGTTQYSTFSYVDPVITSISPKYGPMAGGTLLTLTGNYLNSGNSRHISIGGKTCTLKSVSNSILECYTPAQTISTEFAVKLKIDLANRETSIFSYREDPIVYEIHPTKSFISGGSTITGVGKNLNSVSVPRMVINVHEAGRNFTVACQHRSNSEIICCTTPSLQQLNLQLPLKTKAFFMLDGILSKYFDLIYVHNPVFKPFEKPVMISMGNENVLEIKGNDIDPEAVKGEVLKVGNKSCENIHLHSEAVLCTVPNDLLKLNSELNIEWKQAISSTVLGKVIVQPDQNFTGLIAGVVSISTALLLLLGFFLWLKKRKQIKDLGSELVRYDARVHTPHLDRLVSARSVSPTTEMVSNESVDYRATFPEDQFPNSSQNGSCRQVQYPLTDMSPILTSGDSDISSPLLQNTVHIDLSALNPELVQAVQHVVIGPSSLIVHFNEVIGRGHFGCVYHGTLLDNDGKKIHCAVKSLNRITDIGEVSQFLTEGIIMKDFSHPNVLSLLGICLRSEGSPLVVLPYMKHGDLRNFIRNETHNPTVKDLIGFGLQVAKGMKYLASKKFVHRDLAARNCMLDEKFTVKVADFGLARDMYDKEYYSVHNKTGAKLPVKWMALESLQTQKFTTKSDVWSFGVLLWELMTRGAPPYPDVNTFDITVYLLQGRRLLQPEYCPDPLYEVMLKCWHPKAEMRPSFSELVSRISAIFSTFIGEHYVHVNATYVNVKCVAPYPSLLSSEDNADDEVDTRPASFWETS
# T1 sequence (P08581 1078-1345 limits assumed): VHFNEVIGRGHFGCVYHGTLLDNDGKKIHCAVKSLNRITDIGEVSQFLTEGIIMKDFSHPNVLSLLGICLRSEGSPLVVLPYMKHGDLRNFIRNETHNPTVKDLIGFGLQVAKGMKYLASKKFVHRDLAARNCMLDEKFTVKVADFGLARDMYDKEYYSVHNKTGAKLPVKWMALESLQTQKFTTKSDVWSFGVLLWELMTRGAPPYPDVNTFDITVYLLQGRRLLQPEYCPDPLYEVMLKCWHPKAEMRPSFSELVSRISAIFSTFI
# ALK, sequence (Q9UM73 19-1620): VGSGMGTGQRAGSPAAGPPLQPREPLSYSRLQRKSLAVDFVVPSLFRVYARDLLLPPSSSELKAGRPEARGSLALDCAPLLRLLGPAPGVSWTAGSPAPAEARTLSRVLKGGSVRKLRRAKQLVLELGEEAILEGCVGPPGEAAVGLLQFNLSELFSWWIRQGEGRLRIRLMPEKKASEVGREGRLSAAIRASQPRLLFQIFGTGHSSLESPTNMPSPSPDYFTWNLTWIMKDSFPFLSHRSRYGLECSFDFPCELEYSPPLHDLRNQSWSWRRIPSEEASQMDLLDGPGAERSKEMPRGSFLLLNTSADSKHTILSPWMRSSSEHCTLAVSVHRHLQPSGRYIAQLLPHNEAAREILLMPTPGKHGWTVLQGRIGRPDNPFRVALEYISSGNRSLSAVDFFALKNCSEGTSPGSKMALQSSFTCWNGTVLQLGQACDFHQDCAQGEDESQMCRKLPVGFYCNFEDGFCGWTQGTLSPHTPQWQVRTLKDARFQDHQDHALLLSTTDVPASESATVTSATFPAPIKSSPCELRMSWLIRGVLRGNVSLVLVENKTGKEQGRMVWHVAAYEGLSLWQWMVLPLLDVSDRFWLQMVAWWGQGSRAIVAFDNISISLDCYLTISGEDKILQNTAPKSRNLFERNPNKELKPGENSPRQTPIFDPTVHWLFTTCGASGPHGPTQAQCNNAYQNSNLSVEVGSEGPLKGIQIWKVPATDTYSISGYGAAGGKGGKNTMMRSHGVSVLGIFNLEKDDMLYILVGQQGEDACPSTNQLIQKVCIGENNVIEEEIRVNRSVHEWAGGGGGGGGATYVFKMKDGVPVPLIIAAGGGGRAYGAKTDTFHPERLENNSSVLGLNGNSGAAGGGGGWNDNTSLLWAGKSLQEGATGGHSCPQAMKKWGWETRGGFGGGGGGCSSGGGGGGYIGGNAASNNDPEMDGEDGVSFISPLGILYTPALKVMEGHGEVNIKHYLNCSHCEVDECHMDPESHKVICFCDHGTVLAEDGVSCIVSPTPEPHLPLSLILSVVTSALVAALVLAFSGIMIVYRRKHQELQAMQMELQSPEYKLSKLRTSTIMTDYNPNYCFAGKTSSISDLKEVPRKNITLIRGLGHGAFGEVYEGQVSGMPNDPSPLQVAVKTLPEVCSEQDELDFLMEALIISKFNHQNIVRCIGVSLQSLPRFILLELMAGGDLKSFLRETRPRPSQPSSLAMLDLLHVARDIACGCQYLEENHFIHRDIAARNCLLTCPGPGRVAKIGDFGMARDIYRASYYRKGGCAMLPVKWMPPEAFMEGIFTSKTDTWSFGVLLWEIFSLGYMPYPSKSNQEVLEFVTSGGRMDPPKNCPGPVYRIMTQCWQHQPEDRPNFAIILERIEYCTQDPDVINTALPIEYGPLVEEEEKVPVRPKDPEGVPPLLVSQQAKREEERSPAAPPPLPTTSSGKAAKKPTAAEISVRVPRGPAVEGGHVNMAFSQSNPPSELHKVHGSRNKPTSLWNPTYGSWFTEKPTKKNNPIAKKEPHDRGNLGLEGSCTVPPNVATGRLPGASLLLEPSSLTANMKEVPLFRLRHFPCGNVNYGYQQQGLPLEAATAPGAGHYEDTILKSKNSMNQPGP
# LTK, sequence (P29376 17-864): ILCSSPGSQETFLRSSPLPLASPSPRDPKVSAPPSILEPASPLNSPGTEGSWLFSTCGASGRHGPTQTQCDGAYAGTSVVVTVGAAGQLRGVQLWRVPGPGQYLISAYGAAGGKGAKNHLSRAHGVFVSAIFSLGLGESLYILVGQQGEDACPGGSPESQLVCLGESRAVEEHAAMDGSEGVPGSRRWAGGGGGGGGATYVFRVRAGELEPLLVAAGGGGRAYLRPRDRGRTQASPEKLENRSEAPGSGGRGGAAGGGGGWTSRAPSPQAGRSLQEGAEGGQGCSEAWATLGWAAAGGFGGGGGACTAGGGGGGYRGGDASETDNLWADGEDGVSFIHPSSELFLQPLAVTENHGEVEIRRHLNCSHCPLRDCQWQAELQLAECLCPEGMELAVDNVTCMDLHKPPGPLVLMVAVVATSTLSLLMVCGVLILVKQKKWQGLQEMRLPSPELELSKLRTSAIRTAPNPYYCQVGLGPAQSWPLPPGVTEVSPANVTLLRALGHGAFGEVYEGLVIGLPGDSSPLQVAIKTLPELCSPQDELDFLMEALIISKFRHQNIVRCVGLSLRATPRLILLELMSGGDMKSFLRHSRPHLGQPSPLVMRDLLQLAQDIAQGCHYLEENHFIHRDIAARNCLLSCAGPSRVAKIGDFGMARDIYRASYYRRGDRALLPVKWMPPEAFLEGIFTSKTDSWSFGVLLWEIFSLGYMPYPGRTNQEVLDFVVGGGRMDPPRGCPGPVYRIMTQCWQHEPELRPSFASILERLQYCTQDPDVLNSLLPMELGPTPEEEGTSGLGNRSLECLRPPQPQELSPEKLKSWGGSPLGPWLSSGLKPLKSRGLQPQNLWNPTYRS
compound,measurement,setting,value
"Cc1ccc(C(=O)Nc2ccc(Oc3cc4cnn(C)c4cc3-c3cn[nH]c3)c(F)c2)c(=O)n1-c1ccc(F)cc1 [LY2801653, N-(3-fluoro-4-{[1-methyl-6-(1H-pyrazol-4-yl)-1H-indazol-5 yl]oxy}phenyl)-1-(4-fluorophenyl)-6-methyl-2-oxo-1,2-dihydropyridine-3-carboxamide]",activity against LTK,LTK,does not have significant activity
same,in vivo anti-tumor growth activity,MV4-11 xenograft,in vivo anti-tumor growth activity
same,anti-tumor growth effect,KP4 xenograft,significant anti-tumor growth effect
same,anti-tumor growth effect,U-87MG xenograft,significant anti-tumor growth effect
same,half-life (t1/2),human MET kinase domain [1],8.75 h
same,effect on HGF-induced DU-145 cell scattering,DU145 cells,completely blocked
same,in vivo anti-tumor growth activity,H1299 orthotopic model,in vivo anti-tumor growth activity
same,anti-tumor growth effect,H441 xenograft,significant anti-tumor growth effect
same,half-life,[2],14.3 h
same,p-MET inhibition in tumors by 16 h,"[3]; S114 xenograft, 12 mg/kg oral, 16 h",no p-MET inhibition was observed
same,inhibition of p-MET,"[3]; S114 xenograft, 12 mg/kg oral, at 2 h and maintained up to 8 h",Ninety-five percent
same,composite TED50 (50 % target inhibition dose),[3]; [5],1.2 mg/kg
same,composite TED90 (90 % target inhibition dose),[3]; [5],7.4 mg/kg
same,inhibition of MET phosphorylation,"[3]; S114 xenograft, 2 h post-treatment, single 50-mg/kg dose, oral",98%
same,TEC50 (the concentration that inhibited 50 % MET phosphorylation),[3]; [6],0.2 µM
same,TEC90 (the concentration that inhibited 90 % MET phosphorylation),[3]; [6],2 µM
same,inhibition at 12 mg/kg,"[3]; mouse, po, read-out: inhibition of p-MET",95%
same,tumor activity in xenograft model,H1993 xenograft,demonstrates tumor activity
same,anti-tumor growth effect,MKN45 xenograft,significant anti-tumor growth effect
same,mode of inhibition,human MET kinase domain [4],competitive
same,tumor activity in xenograft model,HT29 xenograft,demonstrates tumor activity
same,IC50,MV4-11 cells,4 nM
same,activity against ALK,ALK,does not have significant activity
same,half-life,Pharmacokinetics in mice,2.9 h
same,GLUT1 expression,U-87MG xenograft tumors,decrease in GLUT1 expression
same,apoptotic area,U-87MG xenograft tumors,significantly reduced apoptotic area
same,pericyte coverage of vessels,U-87MG xenograft tumors,increase in pericyte coverage of vessels
